Reference: ChEMBL document CHEMBL6177924, “Synthesis and antifungal evaluation of new azole derivatives containing 1,2,3-triazole” (RSC Med Chem, 2025)
In brackets after ≈: the same amount, converted by molar mass. Activity calls are given as the source filed them. No cut-off for these calls is given here.

What was measured:
Candida albicans [1] = test: Antifungal activity against drug sensitive Candida albicans SC5314 assessed as inhibition of fungal growth incubated for 24 hrs by CLSI protocol based microdilution method; assay type: functional
Procedure, shortened: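 Broth microdilution of log-phase C. albicans at 1×10^5 CFU/mL in Sabouraud liquid medium (SDB). Compounds serially diluted 5-fold to final 200-0.064 µg/mL, DMSO below 0.1%. Triplicate wells, 200 µL final volume, with growth, blank and fluconazole controls. Incubated 24 h at 30 °C, OD read at 630 nm; experiment repeated three times.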

Candida albicans [2] = test: Antifungal activity against drug resistant Candida albicans SC5314-FR assessed as inhibition of fungal growth incubated for 24 hrs by CLSI protocol based microdilution method; assay type: functional
Procedure, shortened: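 Fluconazole-resistant strain derived from SC5314 by fluconazole exposure. Log-phase cells at 1×10^5 CFU/mL in SDB. Drug fivefold serial dilutions, 200–0.064 µg/mL final, DMSO <0.1%, triplicate wells, 200 µL. Incubated 30 °C for 24 h and read at OD630. Growth, blank and fluconazole controls included. Run three times.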

Candida albicans [3] = test: Antifungal activity against Candida albicans SC5314 assessed as inhibition of fungal growth measured up to 48 hrs by time-killing curve analysis; assay type: functional, organism-based
Procedure, shortened: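 Log-phase cells at 1×10^5 CFU/mL in SDB, 10 mL per group. Drug at 0.27, 0.53 or 1.06 µg/mL, plus fluconazole and untreated controls. Shaken 150 r/min at 30 °C. Samples taken at 0, 4, 8, 12, 24, 36 and 48 h and read at A630, triplicate wells. Absorbance plotted against time.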

Candida albicans [4] = test: Antifungal activity against Candida albicans SC5314 assessed as inhibition of fungal growth measured after 36 hrs by time-killing curve analysis; assay type: functional, organism-based
Procedure, shortened: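 Log-phase C. albicans at 1×10^5 CFU/mL in SDB, 10 mL cultures with drug (0.27, 0.53, 1.06 µg/mL), fluconazole or no drug. Shaken at 150 r/min, 30 °C. Samples taken at 0, 4, 8, 12, 24, 36 and 48 h for absorbance at 630 nm, triplicate wells. Absorbance plotted against time.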

Candida albicans [5] = test: Antifungal activity against Candida albicans assessed as inhibition of mycelia formation at 0.27 to 1.06 microg/ml measured after 4 to 8 hrs by inverted microscopic analysis; assay type: functional, organism-based; conditions: dose 0.27-1.06 µg/ml, time 4-8 hrs
Procedure, shortened: (§1)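 Hyphae were induced in SD+10% FBS or in Spider medium. Log-phase cells at 1×10^5 CFU/mL final, 1 mL per well in 24-well plates, 3 wells per group. Drug at 0.27, 0.53 or 1.06 µg/mL, fluconazole, or no-drug control. Incubated at 30 °C; hyphal formation observed and photographed by inverted microscope at 4 h and 8 h.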

Candida albicans [6] = test: Antifungal activity against Candida albicans assessed as increase in yeast fungal cells at 0.27 to 1.06 microg/ml measured after 4 to 8 hrs by inverted microscopic analysis; assay type: functional, organism-based; conditions: dose 0.27-1.06 µg/ml, time 4-8 hrs; procedure, shortened: as §1
Candida albicans [7] = test: Antifungal activity against Candida albicans assessed as increase in pseudomycelial fungal cells at 0.27 to 1.06 microg/ml measured after 4 to 8 hrs by inverted microscopic analysis; assay type: functional, organism-based; conditions: dose 0.27-1.06 µg/ml, time 4-8 hrs; procedure, shortened: as §1
Candida albicans [8] = test: Antifungal activity against Candida albicans assessed as increase in pseudomycelial fungal cells with reduction in mycelial formation at 0.27 to 1.06 microg/ml measured after 8 hrs by inverted microscopic analysis; assay type: functional, organism-based; conditions: dose 0.27-1.06 µg/ml; procedure, shortened: as §1
Candida albicans [9] = test: Antifungal activity against Candida albicans assessed as inhibition of mycelia formation at 0.53 microg/ml measured after 4 to 8 hrs by inverted microscopic analysis; assay type: functional, organism-based; conditions: dose 0.53 µg/ml, time 4-8 hrs; procedure, shortened: as §1
Candida albicans [10] = test: Antibiofilm activity in Candida albicans SC5314 assessed as decrease in number of mycelia at 0.27 microg/ml measured after 24 hrs by inverted microscopic analysis; assay type: functional, organism-based; conditions: dose 0.27 µg/ml
Procedure, shortened: (§2)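 Log-phase C. albicans in RPMI1640+10% FBS at 1×10^5 CFU/mL allowed to adhere in 24-well plates for 90 min at 30 °C; unattached medium removed. 1 mL medium with drug (0.27, 0.53, 1.06 µg/mL) or without drug added; 24 h at 30 °C. Biofilm stained with crystal violet 30 min, washed 3× with PBS, viewed by inverted microscope.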

Candida albicans [11] = test: Antibiofilm activity in Candida albicans SC5314 assessed as appearance of short mycelia at 0.27 microg/ml measured after 24 hrs by inverted microscopic analysis; assay type: functional, organism-based; conditions: dose 0.27 µg/ml; procedure, shortened: as §2
Candida albicans [12] = test: Antibiofilm activity in Candida albicans SC5314 assessed as appearance of yeast form of fungal cells at 0.27 microg/ml measured after 24 hrs by inverted microscopic analysis; assay type: functional, organism-based; conditions: dose 0.27 µg/ml; procedure, shortened: as §2
Candida albicans [13] = test: Antibiofilm activity in Candida albicans SC5314 assessed as appearance of pseudomycelial form of fungal cells at 0.27 microg/ml measured after 24 hrs by inverted microscopic analysis; assay type: functional, organism-based; conditions: dose 0.27 µg/ml; procedure, shortened: as §2
Candida albicans [14] = test: Antibiofilm activity in Candida albicans SC5314 assessed as sparse distribution of fungal cells at 0.53 microg/ml measured after 24 hrs by inverted microscopic analysis; assay type: functional, organism-based; conditions: dose 0.53 µg/ml; procedure, shortened: as §2
Candida albicans [15] = test: Antibiofilm activity in Candida albicans SC5314 assessed as appearance of fungal cells in yeast shape with few mycelia measured after 24 hrs by inverted microscopic analysis; assay type: functional, organism-based; conditions: dose 0.27-1.06 µg/ml; procedure, shortened: as §2
Cell membrane = test: Induction of cell membrane permeability in Candida albicans assessed as increase in fluorescence intensity by multifunctional enzymatic assay; assay type: subcellular
Candida albicans [16] = test: Induction of morphological changes in Candida albicans assessed as normal cell wall appearance at 0.53 microg/ml incubated for 16 to 24 hrs by transmission electron microscopic analysis; assay type: functional, organism-based; conditions: dose 0.53 µg/ml, time 16-24 hrs
Procedure, shortened: (§3)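 C. albicans at 5×10^5 CFU/mL in SDB shaken with drug (0.27, 0.53, 1.06 µg/mL), fluconazole or no drug at 30 °C, 150 r/min, for 16-24 h. Pellets washed with PBS and fixed in cold 3% paraformaldehyde/2.5% glutaraldehyde at 4 °C, then 1% OsO4. Dehydrated in acetone and embedded in Epon-812. 60-90 nm sections stained with uranyl acetate and lead citrate, imaged by TEM.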

Candida albicans [17] = test: Induction of morphological changes in Candida albicans assessed as blurred spacing between cell wall and cell membrane at 0.53 microg/ml incubated for 16 to 24 hrs by transmission electron microscopic analysis; assay type: functional, organism-based; conditions: dose 0.53 µg/ml, time 16-24 hrs; procedure, shortened: as §3
Candida albicans [18] = test: Induction of morphological changes in Candida albicans assessed as absence of intracellular substance at 0.53 microg/ml incubated for 16 to 24 hrs by transmission electron microscopic analysis; assay type: functional, organism-based; conditions: dose 0.53 µg/ml, time 16-24 hrs; procedure, shortened: as §3
Candida albicans [19] = test: Induction of morphological changes in Candida albicans assessed as incomplete cell wall structure at 0.53 to 1.06 microg/ml incubated for 16 to 24 hrs by transmission electron microscopic analysis; assay type: functional, organism-based; conditions: dose 0.53-1.06 µg/ml, time 16-24 hrs; procedure, shortened: as §3
Candida albicans [20] = test: Induction of morphological changes in Candida albicans assessed as blurred boundary between cell wall and cell membrane at 0.53 to 1.06 microg/ml incubated for 16 to 24 hrs by transmission electron microscopic analysis; assay type: functional, organism-based; conditions: dose 0.53-1.06 µg/ml, time 16-24 hrs; procedure, shortened: as §3
Candida albicans [21] = test: Induction of morphological changes in Candida albicans assessed as unclear cell membrane outline at 0.53 to 1.06 microg/ml incubated for 16 to 24 hrs by transmission electron microscopic analysis; assay type: functional, organism-based; conditions: dose 0.53-1.06 µg/ml, time 16-24 hrs; procedure, shortened: as §3
Candida albicans [22] = test: Induction of morphological changes in Candida albicans assessed as effect on cytoplasmic morphology at 0.53 to 1.06 microg/ml incubated for 16 to 24 hrs by transmission electron microscopic analysis; assay type: functional, organism-based; conditions: dose 0.53-1.06 µg/ml, time 16-24 hrs; procedure, shortened: as §3

With `O=C(Cn1cc(COC(Cn2ccnc2)c2ccc(Cl)cc2Cl)nn1)c1ccc2ccccc2c1` (stereo not drawn) the MIC50 (Candida albicans [1]) was 0.53 µg/mL (≈ 1.05 µM), the MIC50 (Candida albicans [2]) was 10.9 µg/mL (≈ 21.6 µM) and the Activity (Candida albicans [3]) was “Active”. For the same compound, the Activity (Candida albicans [4]) was “Dose-dependent-effect”, the Activity (Candida albicans [5]) was “Active” and the Activity (Candida albicans [6]) was “Active”. The Activity (Candida albicans [7]) was “Active”, the Activity (Candida albicans [8]) was “Active” and the Activity (Candida albicans [9]) was “Active; Better Than That Of Fluconazole Group”. The Activity (Candida albicans [10]) was “Active”, the Activity (Candida albicans [11]) was “Active” and the Activity (Candida albicans [12]) was “Active”. The Activity (Candida albicans [13]) was “Active”, the Activity (Candida albicans [14]) was “Active” and the Activity (Candida albicans [15]) was “Dose-dependent-effect”. The Activity (Cell membrane) was “Dose-dependent-effect; Better Than That Of Fluconazole Group”, the Activity (Candida albicans [16]) was “Active” and the Activity (Candida albicans [17]) was “Active”. For the same compound, the Activity (Candida albicans [18]) was “Active”, the Activity (Candida albicans [19]) was “Active” and the Activity (Candida albicans [20]) was “Active”. For the same compound, the Activity (Candida albicans [21]) was “Active” and the Activity (Candida albicans [22]) was “Active”.
